# Assay results taken from ChEMBL document CHEMBL1123302, “Antagonists of substance P. Further modifications of substance P antagonists obtained by replacing either positions 7, 9 or 7, 8 and 11 of SP with D-amino acid residues” (J Med Chem, 1986).
# pIC50: −log10 of the molar value.
# How the values were obtained:
# Substance-P receptor = Substance-P receptor (Rattus norvegicus, UniProt P14600); experiment: Histamine releasing activity of Substance P from isolated rat peritoneal mast cells; format: functional
# In short: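 Histamine release from isolated rat peritoneal mast cells, method of Fretwell et al. Dose-response curves were built over a range of concentrations, and EC50 values were calculated from the curves.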
# [1] = target: Substance-P receptor (Cavia porcellus) (UniProt P30547); experiment: In vitro inhibition of substance P (6-11) hexapeptide induced contractions of the guinea pig ileum at 10 uM.; format: tissue-based
# In short: (§1)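 Agonist (SP or SP(6-11)-hexapeptide) dose-response curves on a 3-min cycle with 1-min contact, then washout. Dose ratio = agonist EC50 with antagonist / EC50 alone. At least two preparations per compound; ratios below 2 taken as insignificant.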
# [2] = target: Substance-P receptor (Cavia porcellus) (UniProt P30547); experiment: In vitro inhibition of substance P (6-11) hexapeptide induced contractions of the guinea pig ileum at 5 uM.; format: tissue-based; in short: as §1
# [3] = target: Substance-P receptor (Cavia porcellus) (UniProt P30547); experiment: In vitro inhibition of substance P induced contractions of the guinea pig ileum at 5 uM.; format: tissue-based; in short: as §1
# [4] = target: Substance-P receptor (Cavia porcellus) (UniProt P30547); experiment: In vitro inhibition of substance P induced contractions of the guinea pig ileum at 10 uM.; format: tissue-based; in short: as §1
# [5] = target: Metabotropic glutamate receptor 3 (Rattus norvegicus) (UniProt P31422); experiment: Antagonistic activity against Glutamate receptor in rat spinal cord at concentration of 50 uM.; format: functional, tissue-based
# In short: (§2)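 Neonatal rat spinal cord, hemisected sagittally, superfused at 1 mL/min with oxygenated Krebs-Henseleit medium containing 0.5% urethane at room temperature. Agonists were given in 2-mL doses in the superfusate. Antagonist was superfused continuously for at least 15 min before agonist retesting. Read-out was ventral root depolarization (DC potential, ventral root vs cord body), measured as amplitude and area of response.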
# [6] = target: Metabotropic glutamate receptor 3 (Rattus norvegicus) (UniProt P31422); experiment: Antagonistic activity against Glutamate receptor in rat spinal cord at concentration of 5 uM.; format: functional, tissue-based; in short: as §2
# [7] = target: Substance-P receptor (Rattus norvegicus) (UniProt P14600); experiment: Antagonistic activity against Substance P receptor in rat spinal cord at concentration of 5 uM.
# [8] = target: Substance-P receptor (Rattus norvegicus) (UniProt P14600); experiment: Antagonistic activity against Substance P(6-11) receptor in rat spinal cord at concentration of 50 uM.
# [9] = target: Substance-P receptor (Rattus norvegicus) (UniProt P14600); experiment: Antagonistic activity against Substance P(6-11) receptor in rat spinal cord at concentration of 5 uM.
# [10] = target: Substance-P receptor (Rattus norvegicus) (UniProt P14600); experiment: Antagonistic activity against Substance P receptor in rat spinal cord at concentration of 50 uM.
# [11] = target: Substance-P receptor (Rattus norvegicus) (UniProt P14600); experiment: Antagonistic activity against Substance P receptor in rat spinal cord at concentration of 10 uM.
# [12] = target: Metabotropic glutamate receptor 3 (Rattus norvegicus) (UniProt P31422); experiment: Antagonistic activity against Glutamate receptor in rat spinal cord at concentration of 10 uM.; format: functional, tissue-based; in short: as §2
# [13] = target: Substance-P receptor (Rattus norvegicus) (UniProt P14600); experiment: Antagonistic activity against Substance P(6-11) receptor in rat spinal cord at concentration of 10 uM.
# Sequence of Substance-P receptor (Cavia porcellus) (P30547 whole entry): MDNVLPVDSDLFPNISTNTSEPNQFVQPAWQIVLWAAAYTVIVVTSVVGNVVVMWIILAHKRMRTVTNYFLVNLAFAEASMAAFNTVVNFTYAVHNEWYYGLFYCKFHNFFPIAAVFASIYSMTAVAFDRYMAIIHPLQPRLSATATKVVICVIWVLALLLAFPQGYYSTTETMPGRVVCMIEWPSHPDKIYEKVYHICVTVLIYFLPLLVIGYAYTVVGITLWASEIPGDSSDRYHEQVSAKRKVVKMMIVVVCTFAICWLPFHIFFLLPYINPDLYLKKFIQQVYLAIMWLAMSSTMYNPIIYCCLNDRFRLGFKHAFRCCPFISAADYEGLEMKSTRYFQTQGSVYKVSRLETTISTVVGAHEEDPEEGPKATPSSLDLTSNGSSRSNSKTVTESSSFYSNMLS
# Sequence of Metabotropic glutamate receptor 3 (Rattus norvegicus) (P31422 23-879 limits assumed): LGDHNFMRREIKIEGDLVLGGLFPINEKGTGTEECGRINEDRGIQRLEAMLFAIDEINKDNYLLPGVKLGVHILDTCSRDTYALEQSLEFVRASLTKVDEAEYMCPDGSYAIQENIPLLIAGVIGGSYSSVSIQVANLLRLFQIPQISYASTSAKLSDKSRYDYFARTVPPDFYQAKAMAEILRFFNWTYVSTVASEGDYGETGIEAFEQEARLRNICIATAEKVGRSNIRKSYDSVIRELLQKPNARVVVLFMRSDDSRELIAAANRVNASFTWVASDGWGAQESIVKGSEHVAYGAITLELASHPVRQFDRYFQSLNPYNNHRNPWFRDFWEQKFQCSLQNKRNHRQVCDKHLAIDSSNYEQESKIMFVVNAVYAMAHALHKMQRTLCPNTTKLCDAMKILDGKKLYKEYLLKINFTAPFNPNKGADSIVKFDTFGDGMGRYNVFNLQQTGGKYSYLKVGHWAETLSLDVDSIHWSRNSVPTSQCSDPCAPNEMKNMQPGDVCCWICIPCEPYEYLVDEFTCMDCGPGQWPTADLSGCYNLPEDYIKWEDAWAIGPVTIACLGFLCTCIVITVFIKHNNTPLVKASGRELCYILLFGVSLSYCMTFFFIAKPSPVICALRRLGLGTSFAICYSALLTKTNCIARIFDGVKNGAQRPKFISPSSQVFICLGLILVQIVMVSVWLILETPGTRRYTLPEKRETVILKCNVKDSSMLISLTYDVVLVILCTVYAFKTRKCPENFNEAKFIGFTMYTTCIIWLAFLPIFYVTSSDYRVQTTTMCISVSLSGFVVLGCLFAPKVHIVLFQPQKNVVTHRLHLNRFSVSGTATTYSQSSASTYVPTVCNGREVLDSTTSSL
# Sequence of Substance-P receptor (Rattus norvegicus) (P14600 whole entry, looked up): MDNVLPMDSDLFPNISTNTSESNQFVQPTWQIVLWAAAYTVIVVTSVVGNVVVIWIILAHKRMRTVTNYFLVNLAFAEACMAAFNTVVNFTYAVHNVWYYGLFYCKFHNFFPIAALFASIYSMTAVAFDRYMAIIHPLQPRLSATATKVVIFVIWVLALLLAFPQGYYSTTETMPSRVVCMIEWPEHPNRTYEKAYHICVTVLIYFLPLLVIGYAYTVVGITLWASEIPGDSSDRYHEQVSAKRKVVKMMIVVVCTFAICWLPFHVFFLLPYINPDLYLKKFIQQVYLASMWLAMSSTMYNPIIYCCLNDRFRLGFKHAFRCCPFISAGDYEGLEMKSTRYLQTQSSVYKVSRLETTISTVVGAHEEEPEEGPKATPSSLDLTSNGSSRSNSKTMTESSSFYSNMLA
# Sequence of Substance-P receptor (P14600 whole entry): as the sequence (P14600 whole entry, looked up) above
Compound,Activity [1] [dose ratio],Activity [2] [dose ratio],Activity [3] [dose ratio],Activity [4] [dose ratio],also measured
COC(=O)[C@@H](CCSC)NC(=O)[C@@H](CC(C)C)SCCNC(=O)[C@@H](Cc1ccccc1)NC(=O)[C@@H](Cc1ccccc1)NC(=O)[C@H](CCC(N)=O)NC(=O)[C@H](CCC(N)=O)NC(=O)[C@H]1CCCN1C(=O)[C@H](CCCCNC(=O)OCc1ccccc1)NC(=O)[C@H]1CCCN1C(=O)[C@H](CCCN=C(N)N)NC(=O)OCc1ccccc1,,,,,pIC50 (Substance-P receptor): 4.60
COC(=O)[C@@H](CCSC)NC(=O)[C@H](CC(C)C)SCCNC(=O)[C@@H](Cc1ccccc1)NC(=O)[C@@H](Cc1ccccc1)NC(=O)[C@H](CCC(N)=O)NC(=O)[C@H](CCC(N)=O)NC(=O)[C@H]1CCCN1C(=O)[C@H](CCCCNC(=O)OCc1ccccc1)NC(=O)[C@H]1CCCN1C(=O)[C@H](CCCNC(=N)N)NC(=O)OCc1ccccc1,,,,,pIC50 (Substance-P receptor): 4.48
CSCC[C@H](NC(=O)[C@H](CC(C)C)NC(=O)[C@@H](Cc1c[nH]c2ccccc12)NC(=O)[C@H](Cc1ccccc1)NC(=O)[C@@H](Cc1ccccc1)NC(=O)[C@H](CCCNC(=N)N)NC(=O)[C@H](CC(N)=O)NC(=O)[C@@H]1CCCN1C(=O)[C@H](CCCCNC(=O)OCc1ccccc1)NC(=O)[C@H]1CCCN1C(=O)[C@H](CCCNC(=N)N)NC(=O)OCc1ccccc1)C(N)=O,,,,,pIC50 (Substance-P receptor): 6.30
COC(=O)[C@@H](CCSC)NC(=O)[C@@H](CC(C)C)NC(=O)CNC(=O)[C@@H](Cc1c[nH]c2ccccc12)NC(=O)[C@@H](Cc1c[nH]c2ccccc12)NC(=O)[C@H](CCC(N)=O)NC(=O)[C@H](CCC(N)=O)NC(=O)[C@@H]1CCCN1C(=O)[C@H](CCCCNC(=O)OCc1ccccc1)NC(=O)[C@@H]1CCCN1C(=O)[C@H](CCCN=C(N)N)NC(=O)OCc1ccccc1,37,34,15,17.2,
COC(=O)[C@@H](CCSC)NC(=O)[C@H](CC(C)C)SCCNC(=O)[C@@H](Cc1ccccc1)NC(=O)[C@H](Cc1ccccc1)NC(=O)[C@H](CCC(N)=O)NC(=O)[C@H](CCC(N)=O)NC(=O)[C@H]1CCCN1C(=O)[C@H](CCCCNC(=O)OCc1ccccc1)NC(=O)[C@H]1CCCN1C(=O)[C@H](CCCN=C(N)N)NC(=O)OCc1ccccc1,49.3,21.6,4.5,15.2,Change in amplitude response [5]: -5%; Change in amplitude response [6]: 5%
COC(=O)[C@@H](CCSC)NC(=O)[C@H](CC(C)C)SCCNC(=O)[C@H](Cc1ccccc1)NC(=O)[C@@H](Cc1ccccc1)NC(=O)[C@H](CCCN=C(N)N)NC(=O)[C@H](CC(N)=O)NC(=O)OCc1ccccc1,225,69,5.8,18.2,
CSCCC(NC(=O)C(CC(C)C)NC(=O)[C@@H](Cc1c[nH]c2ccccc12)NC(=O)[C@H](Cc1ccccc1)NC(=O)[C@@H](Cc1c[nH]c2ccccc12)NC(=O)[C@H](CCC(N)=O)NC(=O)[C@H](CCC(N)=O)NC(=O)[C@@H]1CCCN1C(=O)[C@H](CCCCN)NC(=O)[C@H]1CCCN1C(=O)[C@@H](N)CCCNC(=N)N)C(N)=O (stereo in doubt),,,,,pIC50 (Substance-P receptor): 5.40
COC(=O)C(CCSC)NC(=O)[C@@H](CC(C)C)SCCNC(=O)[C@@H](Cc1ccccc1)NC(=O)[C@H](Cc1ccccc1)NC(=O)[C@H](CCC(N)=O)NC(=O)[C@H](CCC(N)=O)NC(=O)[C@H]1CCCN1C(=O)[C@H](CCCCN)NC(=O)[C@H]1CCCN1C(=O)[C@@H](N)CCCN=C(N)N (stereo in doubt),19,3.1,< 2,< 2,
COC(=O)C(CCSC)NC(=O)[C@H](CC(C)C)SCCNC(=O)[C@@H](Cc1ccccc1)NC(=O)[C@@H](Cc1ccccc1)NC(=O)[C@H](CCC(N)=O)NC(=O)[C@H](CCC(N)=O)NC(=O)[C@H]1CCCN1C(=O)[C@H](CCCCN)NC(=O)[C@H]1CCCN1C(=O)[C@@H](N)CCCN=C(N)N (stereo in doubt),3.4,2.5,2.7,3.6,
COC(=O)[C@@H](CCSC)NC(=O)C(CC(C)C)NC(=O)[C@@H](Cc1c[nH]c2ccccc12)NC(=O)[C@H](Cc1c[nH]c2ccccc12)NC(=O)[C@@H](Cc1c[nH]c2ccccc12)NC(=O)[C@H](CCC(N)=O)NC(=O)[C@H](CCC(N)=O)NC(=O)[C@@H]1CCCN1C(=O)[C@H](CCCCNC(=O)OCc1ccccc1)NC(=O)[C@@H]1CCCN1C(=O)[C@H](CCCN=C(N)N)NC(=O)OCc1ccccc1 (stereo in doubt),10.7,7.2,6.2,9.8,
COC(=O)[C@@H](CCSC)NC(=O)C(CC(C)C)SCCNC(=O)[C@H](Cc1ccccc1)NC(=O)[C@@H](Cc1ccccc1)NC(=O)[C@H](CCC(N)=O)NC(=O)[C@H](CCC(N)=O)NC(=O)C1CCCN1C(=O)OC(C)(C)C (stereo in doubt),< 2,< 2,< 2,< 2,Change in amplitude response [5]: -50%; Change in amplitude response [7]: 42%; Change in amplitude response [8]: -80%; Change in amplitude response [9]: -7%; Change in amplitude response [10]: -62%
COC(=O)[C@@H](CCSC)NC(=O)[C@H](CC(C)C)N(C)C(=O)CN(C)C(=O)[C@H](Cc1ccccc1)NC(=O)[C@@H](Cc1ccccc1)NC(=O)[C@H](CCC(N)=O)NC(=O)[C@H](CCC(N)=O)NC(=O)C1CCCN1C(=O)OC(C)(C)C (stereo in doubt),< 2,< 2,< 2,< 2,
COC(=O)[C@@H](CCSC)NC(=O)[C@H](CC(C)C)N(C)C(=O)CN(C)C(=O)[C@H](Cc1ccccc1)NC(=O)[C@@H](Cc1ccccc1)NC(=O)[C@H](CCC(N)=O)NC(=O)[C@H](CCC(N)=O)NC(=O)C1CCCN1C(=O)[C@H](CCCCN)NC(=O)C1CCCN1C(=O)[C@@H](N)CCCN=C(N)N (stereo in doubt),2.5,< 2,< 2,< 2,
COC(=O)[C@@H](CCSC)NC(=O)[C@H](CC(C)C)SCCNC(=O)[C@H](Cc1ccccc1)NC(=O)[C@@H](Cc1ccccc1)NC(=O)[C@H](CCC(N)=O)NC(=O)[C@H](CCC(N)=O)NC(=O)C1CCCN1C(=O)OC(C)(C)C (stereo in doubt),10,3,< 2,2.3,Change in amplitude response [5]: -43%; Change in amplitude response [7]: 40%; Change in amplitude response [8]: -74%; Change in amplitude response [9]: -28%; Change in amplitude response [10]: -54%
COC(=O)[C@@H](CCSC)NC(=O)[C@H](CC(C)C)SCCNC(=O)[C@H](Cc1ccccc1)NC(=O)[C@@H](Cc1ccccc1)NC(=O)[C@H](CCCN=C(N)N)NC(=O)[C@H](CC(N)=O)NC(=O)C1CCCN1C(=O)[C@H](CCCCNC(=O)OCc1ccccc1)NC(=O)C1CCCN1C(=O)[C@H](CCCN=C(N)N)NC(=O)OCc1ccccc1 (stereo in doubt),68,54.5,18.5,20,
COC(=O)[C@H](CCSC)NC(=O)[C@H](CC(C)C)NC(=O)[C@@H](Cc1c[nH]c2ccccc12)NC(=O)[C@H](Cc1ccccc1)NC(=O)[C@@H](Cc1ccccc1)NC(=O)[C@H](CCCCN)NC(=O)[C@H](CC(N)=O)NC(=O)C1CCCN1C(=O)[C@H](CCCCN)NC(=O)C1CCCN1C(=O)[C@@H](N)CCCN=C(N)N (stereo in doubt),< 2,< 2,< 2,< 2,Change in amplitude response [11]: 9%; Change in amplitude response [12]: 8%; Change in amplitude response [13]: -54%
COC(=O)[C@H](CCSC)NC(=O)[C@H](CC(C)C)NC(=O)[C@@H](Cc1c[nH]c2ccccc12)NC(=O)[C@H](Cc1ccccc1)NC(=O)[C@@H](Cc1ccccc1)NC(=O)[C@H](CCCN=C(N)N)NC(=O)[C@H](CC(N)=O)NC(=O)C1CCCN1C(=O)[C@H](CCCCN)NC(=O)C1CCCN1C(=O)[C@@H](N)CCCN=C(N)N (stereo in doubt),4,2.2,2.2,6,
CSCC[C@H](NC(=O)[C@H](CC(C)C)NC(=O)[C@@H](Cc1c[nH]c2ccccc12)NC(=O)[C@H](Cc1ccccc1)NC(=O)[C@@H](Cc1ccccc1)NC(=O)[C@H](CCCN=C(N)N)NC(=O)[C@H](CC(N)=O)NC(=O)C1CCCN1C(=O)[C@H](CCCCN)NC(=O)C1CCCN1C(=O)[C@@H](N)CCCN=C(N)N)C(=O)O (stereo in doubt),< 2,< 2,< 2,< 2,
